High-throughput results as filed in PubChem BioAssay.
TIM10 inh – TIM10 yeast growth inhibition. S. cerevisiae TIM10 strain growth, BacTiter-Glo luminescence, 24 h. inhibition, % at 10 µM. 330,000 tested, 1.4% active;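 active means inhibition of 40% or more at the single tested concentration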;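 further: wild-type TIM10 isogenic control strain grown at permissive 25 °C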
UPR XBP1 act – adaptive UPR (XBP1) activation; activation, % at 20 µM; 330,000 tested, 0.33% active; CHO-XBP1 luciferase reporter, IRE1-XBP1 UPR activation, luminescence; percent of tunicamycin response, DMSO as zero;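 active means versus positive control, 20 µM dose yields 30% or more activation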;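 further: 100% = tunicamycin at 10 µg/mL and 0% = DMSO only wells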
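Assay system: IRE1-XBP1 luciferase reporter CHO line. Input: 1000 cells/well. Buffer or medium: F12 with 10% serum. Doses: 20 µM, 1% DMSO. Times: overnight seeding at 37 °C, 6 h compound treatment at 37 °C. Technique: Steady-Glo luciferase glow luminescence, 10 min after reagent addition.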
CHOP UPR activ – apoptotic UPR (CHOP) activation | CHO-CHOP luciferase reporter, luminescence; percent of tunicamycin response over DMSO baseline | activation, % at 10 µM | 330,000 tested, 0.34% active;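 active means at 10 µM dose, activation of 40% or more, normalized to positive control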;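 further: 100% = tunicamycin at 10 µg/mL and 0% = DMSO alone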
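Material: CHO-CHOP cells, stable luciferase reporter of PERK-eIF2a-CHOP signalling; quantity: 500 reporter cells seeded per well; buffer or medium: F12 medium containing 10% fetal bovine serum; compound: one dose, 10 µM in 0.5% DMSO; incubation: 6 h compound treatment, 37 °C; measured by: Steady-Glo luciferase luminescence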
tim10-1 inh – inhibits growth of tim10-1 mutant yeast; S. cerevisiae tim10-1 ts strain growth, BacTiter-Glo, 24 h; inhibition, % at 20 µM; 330,000 tested, 2.2% active; AID 463190;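 active means inhibition of at least 40%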;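 further: mutant grown at 25 °C; 0% = DMSO wells with yeast and 100% = wells holding no yeast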
tim23-1 inh – tim23-1 yeast growth inhibition. inhibition, % at 20 µM. S. cerevisiae tim23-1 growth, BacTiter-Glo luminescence, 24 h. AID 463212. 330,000 tested, 1.3% active;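 active means growth inhibition of the mutant yeast at or above 50%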;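 further: temperature-sensitive mutant grown at 25 °C; plate controls were DMSO-treated mutant yeast for no effect and medium wells lacking yeast for full effect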
tim10-1 conf – confirmation of tim10-1 mutant yeast growth inhibitors; shares compounds with tim10-1 inh; S. cerevisiae tim10-1 ts strain growth, BacTiter-Glo, 24 h; inhibition, % at 20 µM; 7,400 tested, 56% active; AID 463213;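 active means inhibition of yeast growth at or above a set limit in either of two repeat tests at 20 µM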;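 further: tim10-1 mutant grown at permissive 25 °C to find synthetic lethal compounds; 0% = DMSO yeast wells and 100% = medium wells without yeast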
TIM10 conf – confirmation of TIM10 yeast growth inhibitors; inhibition, % at 10 µM; S. cerevisiae tim10 strain growth, BacTiter-Glo luminescence, 24 h; shares compounds with TIM10 inh; 4,600 tested, 63% active;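 active means inhibition of yeast growth at or above a set limit in either of two replicates at 10 µM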;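 further: this counterscreen used the strain with wild-type TIM10; 0% = yeast with DMSO and 100% = medium wells lacking yeast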
tim23-1 conf – tim23-1 yeast growth inhibition, confirmed. 4,400 tested, 83% active. shares compounds with tim23-1 inh. inhibition, % at 20 µM. S. cerevisiae tim23-1 growth, BacTiter-Glo luminescence, 24 h. AID 463218;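 active means inhibition above about 39% in either of two replicate wells at 20 µM, limit read from the data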;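 further: temperature-sensitive tim23-1 mutant grown at 25 °C; 0% = DMSO wells with yeast and 100% = medium wells without yeast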
* = called active by the depositor; . = no result given. Most compounds without a hit are left out; they make up all but 3.9% or so of the library.

SMILES | TIM10 inh | UPR XBP1 act | CHOP UPR activ | tim10-1 inh | tim23-1 inh | tim10-1 conf | TIM10 conf | tim23-1 conf
O=C(Nc1cccc(-c2nnc(-c3ccccc3)o2)c1)C1CC1 | 27 | 2 | 1 | 41* | 60* | 20 | . | 76*
Cc1ccc(N(C(=O)CNC(=O)c2ccco2)C(C(=O)NC2CCCCC2)c2cccnc2)cc1 (centres undefined) | 13 | 2 | 0 | 10 | 2 | . | . | .
CC(C)OC(=O)CSc1nnc(-c2ccccn2)n1-c1ccccc1 | -6 | 0 | -3 | 11 | 19 | . | . | .
CC1(C)CC(=O)C=C(NC2=CC3OC(c4ccccc4)OCC3OC2=O)C1 (centres undefined) | 59* | -3 | 17 | 68* | 59* | 58* | -1 | 56*
COc1ccc(OC)c(C(c2nnnn2C2CCCC2)N2CCc3ccccc3C2)c1 (centres undefined) | 36 | 0 | 4 | 42* | 52* | 38* | . | 42*
COc1ccc(OC)c(C(c2c(O)nc(SC)[nH]c2=O)c2c(O)nc(SC)[nH]c2=O)c1 | 6 | -3 | 2 | 2 | 19 | . | . | .
CCOC(=O)c1cc(-c2ccccc2)nc2c1c(C)nn2-c1ccccn1 | 24 | 5 | 1 | 28 | 43 | . | . | .
CN1CCN(S(=O)(=O)c2cccc(C#N)c2)C(c2ccccc2)C1 (centres undefined) | -1 | 0 | -1 | 13 | 11 | . | . | .
C=CC[n+]1c(-c2ccc(Cl)cc2Cl)csc1Nc1ccc(NC(C)=O)cc1 | 37 | 0 | -1 | 60* | 67* | 58* | . | 78*
CCN(C(=O)COC(=O)c1ccc(F)c(S(=O)(=O)N2CCOCC2)c1)C1CCS(=O)(=O)C1 (centres undefined) | -2 | -2 | -1 | -19 | 9 | . | . | .
O=c1oc2c(-c3cccc(F)c3)cc(O)cc2s1 | -15 | 0 | -1 | 52* | 57* | 48* | . | 56*
O=C1c2ccccc2C(=O)c2c1oc(C(F)(F)F)c2C(=O)c1ccccc1 | 78* | -6 | -2 | 80* | 80* | 72* | 92* | 76*
Cc1ccc(C(=O)c2ccc([N+](=O)[O-])cc2)cc1 | -3 | 1 | 2 | 12 | 10 | . | . | .
COc1ccc(-c2coc3cc(O)cc(O)c3c2=O)cc1 | 23 | -2 | 3 | 53* | 68* | 37* | . | 64*
O=C(COC(=O)c1ccc(Br)o1)NCc1ccccc1Cl | -5 | -1 | -1 | -10 | 13 | . | . | .
NNC(=O)C(=O)/C=C1\NC2(CCCC2)Cc2ccccc21 | 17 | -2 | 0 | 22 | 40 | . | . | .
COc1ccc(C2CC2/C(C)=N/OC(=O)c2ccc(F)cc2)cc1 (centres undefined) | 84* | -5 | 0 | 49* | 77* | 23 | 92* | 61*
COc1ccccc1-c1ccc(NC2CCCCC2)nn1 | 29 | 3 | 0 | 43* | 52* | 38* | . | 41*
O=C(COC(=O)c1cc(Cl)nc(Cl)c1)Nc1ccc(Cl)c(S(=O)(=O)N2CCOCC2)c1 | -3 | -4 | 1 | 8 | 11 | . | . | .
C[n+]1ccccc1/C=C1\Sc2ccccc2N1CCO | -5 | 1 | 3 | -14 | -10 | . | . | .
CNC(=S)N/N=C/c1cn(Cc2c(F)cccc2Cl)c2ccccc12 | 57* | 3 | -1 | 47* | 51* | 37* | -10 | 40*
CN(CC(=O)Nc1ccc(S(=O)(=O)N2CCCC2)cc1)CC(=O)Nc1ccc(F)c(F)c1F | -3 | -3 | -2 | 2 | 13 | . | . | .
CCn1c(/C=C2/C(=O)N(C)c3ccccc32)nc2ccccc2c1=O | 37 | 1 | -1 | 50* | 54* | 32* | . | 58*
CN1CCN(C(=S)c2cn(Cc3ccc(F)cc3)c3ccccc23)CC1 | -2 | 1 | 0 | 3 | 18 | . | . | .
CCC(O)c1nc2ccccc2n1CCc1ccccc1 (centres undefined) | 4 | 2 | -2 | -2 | 0 | . | . | .
SMILES | TIM10 inh | UPR XBP1 act | CHOP UPR activ | tim10-1 inh | tim23-1 inh | tim10-1 conf | TIM10 conf | tim23-1 conf
S=C(NCc1ccco1)Nc1ccc(Br)cn1 | 21 | -2 | 1 | 16 | 34 | . | . | .
CCNC(=S)NNC(=O)c1cc(-c2cccc(C)c2)nc2ccccc12 | 55* | -3 | 1 | 82* | 73* | 79* | 41* | 72*
CC1(S(=O)(=O)O)CC(=O)c2ccccc2C1=O (centres undefined) | 32 | -8 | 3 | 41* | 67* | 28 | . | 63*
COc1ccc(/C=C/C(=O)ONC2=NCCCCC2)cc1OC | 49* | 2 | -1 | 68* | 58* | 69* | 37* | 31
COc1cc(-c2c(C#N)c(N)nc3c2CCCC3)ccc1O | 5 | 3 | 1 | 8 | 16 | . | . | .
CC(=O)c1cccc2c(O)c(C3=Nc4ccccc4C3=O)[nH]c12 | 63* | 20 | 17 | 73* | 88* | 57* | -28 | 90*
Cc1cccc(C(=O)N/N=C/c2coc3ccccc3c2=O)c1 | 22 | -4 | 2 | 8 | 50 | . | . | .
COc1ccc(N2CC(C(=O)Nc3ccncc3)CC2=O)cc1 (centres undefined) | -18 | 2 | 1 | 0 | 4 | . | . | .
C=CCN1C(=O)c2ccccc2Sc2ccc(C(=O)NCC(OC)OC)cc21 | -6 | -8 | -1 | 26 | 13 | . | . | .
Cc1ccc(C(=O)O/N=C(\N)c2ccccc2)c(Cl)c1 | 74* | -12 | -10 | 71* | 83* | 59* | 81* | 86*
O=C(/C=C/c1c(Cl)cccc1Cl)n1cccn1 | 41* | 3 | 1 | 56* | 60* | 57* | 55* | 85*
O=C(/C=C/c1ccccn1)c1cc(Br)ccc1O | 72* | 16 | 35 | 70* | 78* | 62* | 68* | 75*
O=C(NCc1cccs1)c1cccnc1Cl | 4 | 0 | 1 | 11 | 7 | . | . | .
Cc1occc1-c1nnc(-c2cc([N+](=O)[O-])cc([N+](=O)[O-])c2)o1 | 56* | -1 | 1 | 73* | 83* | 69* | 52* | 69*
COc1cc(N=c2ssnc2Cl)cc(OC)c1 | 33 | 0 | 3 | 55* | 76* | 58* | . | 79*
N/C(=N\OC(=O)c1ccc(=O)n(Cc2ccc(Cl)cc2)c1)c1ccccn1 | 54* | -1 | 3 | 67* | 53* | 60* | 53* | 48*
COc1cc(OC)c2c(-c3cccc(-c4ccc(F)c(Cl)c4)c3)cc(=O)oc2c1 | -8 | 3 | 2 | 4 | 31 | . | . | .
O=C(OCc1ccccc1F)c1cc2ccccc2cc1O | 13 | -5 | 0 | 6 | 9 | . | . | .
